Tests used:
Cavia porcellus = species: Cavia porcellus; assay: Antimuscarinic activity was assayed for its ability to block the acetyl-choline induced contraction of the guinea pig ileum; format: functional
Rattus norvegicus [1] = species: Rattus norvegicus; assay: Inhibition of carbachol-induced release of alpha-amylase from pancreatic acini from rat was determined; format: functional; conditions: read-out: I50
Summary of the method: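 Dispersed acini from male Sprague–Dawley rat pancreas (collagenase 0.8 mg/mL, three incubations), in DMEM with 0.2% albumin, 0.01% trypsin inhibitor, 0.09% theophylline under O2; viability >99%. Incubated with graded antagonist plus 10⁻⁵ M carbachol; secreted α-amylase by Phadebas assay; I50 by curve fitting.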

[2] = molecular target: Muscarinic acetylcholine receptor; assay: Inhibit the binding of [N-mnethyl-3H]-scopolamine [3H]-NMS) to Muscarinic acetylcholine receptor of human IRM-30 neuroblastoma cells
Rattus norvegicus [3] = species: Rattus norvegicus; assay: Compound was tested for decrease in rate of lever pressing by rat; format: functional
Summary of the method: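 Male Sprague–Dawley rats (350 g) lever-pressing for food on a 10-response schedule; sessions 30 min or 50 food presentations. Drug given intraperitoneally 30 min before session; saline controls. Mean ± SEM of single or duplicate determinations in four to six rats; I50 in mol/kg for rate decrease.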

Compound	Kb (Cavia porcellus)	Kb (Cavia porcellus; read-out: pA2 (converted))	IC50 (Rattus norvegicus [1])	Ki [2]	I50 (Rattus norvegicus [3])
CCN(CC)CCOC(=O)C(c1ccccc1)c1ccccc1 [ADIPHENINE]	92 nM	79.4 nM	350 nM	–	–
CCN(CC)CCOC(=O)C(C)(c1ccccc1)c1ccccc1 [APROFENE]	3.1 nM	3.16 nM	11 nM	23 nM	–
CN1[C@@H]2CC[C@H]1C[C@@H](OC(=O)C(CO)c1ccccc1)C2 (stereo partly drawn) [ATROPINE]	2 nM	2 nM	51 nM	–	2.3e-05 M/kg
CN1CC2CC(OC(=O)C(C)(c3ccccc3)c3ccccc3)CC1C2 (stereo not drawn) [AZAPROPHEN]	–	–	0.068 nM	0.27 nM	1.9e-05 M/kg
CCN(CC)CCOC(=O)C(O)(c1ccccc1)c1ccccc1 [BENACTYZINE]	–	–	30 nM	–	–
CN1CCN(CC(=O)N2c3ccccc3C(=O)Nc3cccnc32)CC1 [PIRENZEPINE]	50000 nM	50100 nM	2800 nM	–	–

Reference: ChEMBL document CHEMBL1123735 (J Med Chem, 1987)
